Assay results taken from ChEMBL document CHEMBL1121449, “Synthesis and antineoplastic activity of hydroquinone dialdehydes” (J Med Chem, 1980).

Tests used:
Mus musculus [1] = assay: Tested for change in body weight from onset to termination at dose of 5 mg/kg; type: functional
In short: (§1)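 Female CD-1 mice inoculated ip with 0.1 mL of 10^7 Sarcoma 180 ascites cells/mL. Drug in 0.9% NaCl with 5% ethanol and Tween 80, serially diluted in saline, given ip once daily for 6 days starting 24 h after implantation. Dose based on mean starting weight. Controls received saline. Weight change recorded from day 0 to day 7, as % change.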

Mus musculus [2] = assay: Tested for change in body weight of Mice bearing Ehrlich carcinoma from onset to termination at dose of 5 mg/kg; type: functional
In short: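 Female CD-1 mice given ip implants of Ehrlich carcinoma (0.1 mL of 10^7 cells/mL). Drug in saline containing 5% ethanol and Tween 80, injected ip once daily for 6 consecutive days from 24 h post-implant. Controls received 0.9% NaCl. % body weight change measured between tumor implantation (day 0) and day 7.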

Mus musculus [3] = assay: Tested for change in body weight of Mice bearing […] 755 from onset to termination at dose of 10 mg/kg; type: functional
In short: (§2)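 Adenocarcinoma 755 implanted ip (0.1 mL of 10^7 cells/mL) in female AKD2F1 mice. Daily ip dosing for 6 days beginning 24 h after implantation, vehicle 0.9% NaCl/5% ethanol/Tween 80, lower doses by saline dilution. Control mice received saline. Weight difference between day 0 and day 7 taken as % change and used as a toxicity measure.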

Mus musculus [4] = assay: Tested for change in body weight of Mice bearing […] 755 from onset to termination at dose of 20 mg/kg; type: functional; in short: as §2
Mus musculus [5] = assay: Tested for change in body weight of Mice bearing […] 755 from onset to termination at dose of 5 mg/kg; type: functional; in short: as §2
Mus musculus [6] = assay: Tested for mean survival time of Mice bearing Ehrlich carcinoma not surviving 50 days as a percentage at dose of 10 mg/kg; type: functional
In short: (§3)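 Female CD-1 mice, Ehrlich ascites carcinoma, 0.1 mL of 10^7 cells/mL given ip. Drug in 0.9% NaCl with 5% ethanol and trace Tween 80, serially diluted with saline. Dosed ip at 0.5 mL once daily for 6 days from 24 h post-implant; saline controls. T/C is the mean survival of treated mice dying before 50 days as % of controls. Survivors are those alive ≥50 days.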

Mus musculus [7] = assay: Tested for mean survival time of Mice bearing Ehrlich carcinoma not surviving 50 days as a percentage at dose of 20 mg/kg; type: functional; in short: as §3
Mus musculus [8] = assay: Tested for mean survival time of Mice bearing Ehrlich carcinoma not surviving 50 days as a percentage at dose of 5 mg/kg; type: functional; in short: as §3
Mus musculus [9] = assay: Tested for mean survival time of Mice bearing […] 755 not surviving 50 days as a percentage at dose of 10 mg/kg; type: functional
In short: (§4)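 Female AKD2F1 mice, adenocarcinoma 755, 0.1 mL of 10^7 cells/mL given ip. Vehicle 0.9% NaCl/5% ethanol/Tween 80, serially diluted with saline. Dosed ip at 0.5 mL once daily for 6 consecutive days starting 24 h post-implant; saline controls. T/C is the mean survival of non-50-day survivors as % of controls. Survivors are those alive ≥50 days.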

Mus musculus [10] = assay: Tested for mean survival time of Mice bearing […] 755 not surviving 50 days as a percentage at dose of 20 mg/kg; type: functional; in short: as §4
Mus musculus [11] = assay: Tested for mean survival time of Mice bearing […] 755 not surviving 50 days as a percentage at dose of 5 mg/kg; type: functional; in short: as §4
Mus musculus [12] = assay: Tested for mean survival time treated animal not surviving 50 days as a percentage at dose of 1.25 mg/kg; type: functional
In short: (§5)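 Female CD-1 mice, Sarcoma 180 ascites, 0.1 mL of 10^7 cells/mL given ip. Drug in 0.9% NaCl, 5% ethanol, Tween 80, serially diluted with saline. Dosed ip at 0.5 mL daily for 6 days from 24 h post-implant; daily dose based on starting mean weight. T/C is the mean survival of treated mice dying before 50 days vs controls. Survivors are those alive ≥50 days out of those treated.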

Mus musculus [13] = assay: Tested for mean survival time treated animal not surviving 50 days as a percentage at dose of 10 mg/kg; type: functional; in short: as §5
Mus musculus [14] = assay: Tested for mean survival time treated animal not surviving 50 days as a percentage at dose of 15 mg/kg; type: functional; in short: as §5
Mus musculus [15] = assay: Tested for mean survival time treated animal not surviving 50 days as a percentage at dose of 2.5 mg/kg; type: functional; in short: as §5
Mus musculus [16] = assay: Tested for mean survival time treated animal not surviving 50 days as a percentage at dose of 20 mg/kg; type: functional; in short: as §5
Mus musculus [17] = assay: Tested for mean survival time treated animal not surviving 50 days as a percentage at dose of 5 mg/kg; type: functional; in short: as §5
Mus musculus [18] = assay: Tested for change in body weight from onset to termination at dose of 1.25 mg/kg; type: functional; in short: as §1
Mus musculus [19] = assay: (§6) Tested for change in body weight from onset to termination at dose of 10 mg/kg; type: functional
In short: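 Tumor-bearing mice were dosed ip once daily for 6 consecutive days from 24 h after ip tumor implantation; saline controls. Each group was weighed on day 7, the day after the last injection, and the change from the implantation day (day 0) was expressed as % body-weight change, used as a toxicity measure.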

Mus musculus [20] = assay: Tested for change in body weight from onset to termination at dose of 15 mg/kg; type: functional; in short: as §1
Mus musculus [21] = assay: Tested for change in body weight from onset to termination at dose of 2.5 mg/kg; type: functional; in short: as §1
Mus musculus [22] = assay: Tested for change in body weight from onset to termination at dose of 20 mg/kg; type: functional; in short: as §1
Mus musculus [23] = assay: Tested for Mice bearing […] 755 surviving at least 50 days out of 5 animal treated at dose of 10 mg/kg; type: functional; in short: as §4
Mus musculus [24] = assay: Tested for Mice bearing […] 755 surviving at least 50 days out of 5 animal treated at dose of 20 mg/kg; type: functional; in short: as §4
Mus musculus [25] = assay: Tested for Mice bearing […] 755 surviving at least 50 days out of 5 animal treated at dose of 5 mg/kg; type: functional; in short: as §4
Mus musculus [26] = assay: Tested for number of animal surviving at least 50 days out of 10 animal treated at dose of 15 mg/kg; type: functional; in short: as §5
Mus musculus [27] = assay: Tested for number of animal surviving at least 50 days out of 10 animal treated at dose of 2.5 mg/kg; type: functional; in short: as §5
Mus musculus [28] = assay: Tested for number of animal surviving at least 50 days out of 10 animal treated at dose of 20 mg/kg; type: functional; in short: as §5
Mus musculus [29] = assay: Tested for Mice bearing Ehrlich carcinoma surviving at least 50 days out of 10 animal treated at dose of 10 mg/kg; type: functional; in short: as §3
Mus musculus [30] = assay: Tested for Mice bearing Ehrlich carcinoma surviving at least 50 days out of 10 animal treated at dose of 20 mg/kg; type: functional; in short: as §3
Mus musculus [31] = assay: Tested for Mice bearing Ehrlich carcinoma surviving at least 50 days out of 10 animal treated at dose of 5 mg/kg; type: functional; in short: as §3
[32] = Tested for inhibition of growth of sarcoma 180 cells in culture; type: functional, cell-based; settings: Mus musculus
In short: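 Sarcoma 180 cells in suspension in Fischer's medium with 10% horse serum and penicillin/streptomycin, seeded at 10^4 cells/mL. Drug added from 10× stocks in 10% Me2SO/PBS, final 1–100 μM. Control cultures contained 1% Me2SO. Triplicate Coulter counts at 24, 48 and 72 h. IC50 read from a plot of inhibition of cell-number increase at 72 h versus concentration.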

Mus musculus [33] = assay: Tested for number of animal surviving at least 50 days out of 5 animal treated at dose of 5 mg/kg
Mus musculus [34] = assay: Tested for number of animal surviving at least 50 days out of 25 animal treated at dose of 15 mg/kg
Mus musculus [35] = assay: Tested for change in body weight from onset to termination at dose of mg/kg; type: functional; in short: as §1
Mus musculus [36] = assay: Tested for mean survival time treated animal not surviving 50 days as a percentage at dose of 0.31 mg/kg; type: functional; in short: as §5
Mus musculus [37] = assay: Tested for mean survival time treated animal not surviving 50 days as a percentage at dose of 0.63 mg/kg; type: functional; in short: as §5
Mus musculus [38] = assay: Tested for change in body weight from onset to termination at dose of 0.63 mg/kg; type: functional; in short: as §1
Mus musculus [39] = assay: Tested for number of animal surviving at least 50 days out of 10 animal treated at dose of 1.25 mg/kg; type: functional; in short: as §5
Mus musculus [40] = assay: Tested for number of animal surviving at least 50 days out of 15 animal treated at dose of 2.5 mg/kg; type: functional; in short: as §5
Mus musculus [41] = assay: Tested for number of animal surviving at least 50 days out of 15 animal treated at dose of 5 mg/kg; type: functional; in short: as §5
Mus musculus [42] = assay: Tested for number of animal surviving at least 50 days out of 5 animal treated at dose of 0.31 mg/kg; type: functional; in short: as §5
Mus musculus [43] = assay: Tested for number of animal surviving at least 50 days out of 5 animal treated at dose of 0.63 mg/kg; type: functional; in short: as §5
Mus musculus [44] = assay: Tested for number of animal surviving at least 50 days out of 5 animal treated at dose of 10 mg/kg; type: functional; in short: as §5
Mus musculus [45] = assay: Tested for mean survival time treated animal not surviving 50 days as a percentage at dose of 30 mg/kg; type: functional; in short: as §5
Mus musculus [46] = assay: as §6; type: functional; in short: as §1; remark: listed apart in the source
Mus musculus [47] = assay: Tested for change in body weight from onset to termination at dose of 30 mg/kg; type: functional; in short: as §1
Mus musculus [48] = assay: Tested for number of animal surviving at least 50 days out of 5 animal treated at dose of 20 mg/kg; type: functional; in short: as §5
Mus musculus [49] = assay: Tested for number of animal surviving at least 50 days out of 5 animal treated at dose of 30 mg/kg; type: functional; in short: as §5

CCCc1c(O)c(C=O)c(C=O)c(O)c1CCC
Activity (Mus musculus [1]): 9%
Activity (Mus musculus [2]): 5%
Activity (Mus musculus [3]): -15%
Activity (Mus musculus [4]): -15%
Activity (Mus musculus [5]): -16%
Activity (Mus musculus [6]): 202%
Activity (Mus musculus [7]): 166%
Activity (Mus musculus [8]): 154%
Activity (Mus musculus [9]): 22%
Activity (Mus musculus [10]): 35%
Activity (Mus musculus [11]): 16%
Activity (Mus musculus [12]): 88%
Activity (Mus musculus [13]): 178%
Activity (Mus musculus [14]): 171%
Mean survival time, treated vs control (T/C) (Mus musculus [15]): 138%
Activity (Mus musculus [16]): 150%
Activity (Mus musculus [17]): 205%
Activity (Mus musculus [18]): 10%
Activity (Mus musculus [19]): -1%
Activity (Mus musculus [20]): 2%
Activity (Mus musculus [21]): 9%
Activity (Mus musculus [22]): -3%
Survivors (Mus musculus [23]): 4
Survivors (Mus musculus [24]): 3
Survivors (Mus musculus [25]): 4
Survivors (Mus musculus [26]): 0
Survivors (Mus musculus [27]): 0
Survivors (Mus musculus [28]): 0
Survivors (Mus musculus [29]): 4
Survivors (Mus musculus [30]): 1
Survivors (Mus musculus [31]): 0
IC50 [32]: 29 µM
Survivors (Mus musculus [33]): 4
Survivors (Mus musculus [34]): 2

O=Cc1ccccc1C=O [ORTHO-PHTHALALDEHYDE]
Activity (Mus musculus [1]): -2%
Activity (Mus musculus [35]): 15%
Activity (Mus musculus [36]): 121%
Activity (Mus musculus [37]): 193%
Activity (Mus musculus [12]): 176%
Activity (Mus musculus [13]): 43%
Mean survival time, treated vs control (T/C) (Mus musculus [15]): 154%
Activity (Mus musculus [17]): 99%
Activity (Mus musculus [38]): 5%
Activity (Mus musculus [18]): 4%
Activity (Mus musculus [19]): -3%
Activity (Mus musculus [21]): 0%
Survivors (Mus musculus [39]): 1
Survivors (Mus musculus [40]): 0
Survivors (Mus musculus [41]): 0
Survivors (Mus musculus [42]): 0
Survivors (Mus musculus [43]): 0
Survivors (Mus musculus [44]): 0
IC50 [32]: 12 µM

Cc1c(C)c(O)c(C=O)c(C)c1O
Activity (Mus musculus [13]): 94%
Activity (Mus musculus [16]): 84%
Activity (Mus musculus [45]): 89%
Activity (Mus musculus [46]): 25%
Activity (Mus musculus [22]): 25%
Activity (Mus musculus [47]): 17%
Survivors (Mus musculus [44]): 0
Survivors (Mus musculus [48]): 0
Survivors (Mus musculus [49]): 0
IC50 [32]: 27 µM
